Laboratory results taken from ChEMBL document CHEMBL4118152, “Discovery of Potent and Selective Periphery-Restricted Quinazoline Inhibitors of the Cyclic Nucleotide Phosphodiesterase PDE1” (J Med Chem, 2018).

Columns and labels:
Rattus norvegicus [1] = organism: Rattus norvegicus; assay: Inhibition of rat GABA-A receptor at 10 uM relative to control
[2] = target: Voltage-dependent N-type calcium channel subunit alpha-1B (Rattus norvegicus) (UniProt Q02294); assay: Displacement of [125I]omega -conotoxin GVIA from rat brain N-type Calcium channel at 10 uM after 30 mins by scintillation counting analysis relative to control
[3] = target: 3',5'-cyclic-AMP phosphodiesterase 7B (Homo sapiens, UniProt Q9NP56); assay: Inhibition of full length recombinant human PDE7B using 3',5'-[3H]cAMP as substrate after 30 mins by scintillation proximity assay
How it was run: (§1)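 Enzymes were human except PDE6A, which was bovine. Each was assayed with cAMP or cGMP substrate, as appropriate to the enzyme, at concentrations below 1/3 of Km. IC50 values are mean ± SEM from n = 3 or more.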

[4] = target: Somatostatin receptor type 4 (Homo sapiens) (UniProt P31391); assay: Inhibition of human Somatostatin 4 receptor at 10 uM relative to control
[5] = Ratio of fraction unbound in Wistar Hannover rat brain to plasma at 1 mg/kg, sc measured at 2 hrs post dose by LC-MS/MS analysis; type: ADME, organism-based; details: in vivo
[6] = target: Dual specificity calcium/calmodulin-dependent 3',5'-cyclic nucleotide phosphodiesterase 1A (Homo sapiens, UniProt P54750); assay: Inhibition of full length recombinant human PDE1A using 3',5'-[3H]cAMP as substrate after 30 mins by scintillation proximity assay
How it was run: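 Human recombinant enzymes; substrate held below 1/3 of Km. IC50 reported as mean ± SEM of at least 3 determinations.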

[7] = target: 5-hydroxytryptamine receptor 4 (Homo sapiens) (UniProt Q13639); assay: Inhibition of human 5-HT4E receptor at 10 uM relative to control
[8] = target: 5-hydroxytryptamine receptor 7 (Homo sapiens) (UniProt P34969); assay: Inhibition of human 5-HT7 receptor at 10 uM relative to control
Homo sapiens [9] = organism: Homo sapiens; assay: Selectivity ratio of IC50 for full length recombinant human PDE8B to IC50 for full length recombinant human PDE1B1
How it was run: (§2)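 IC50s were measured against recombinant PDEs, all human except PDE6A (bovine). Each enzyme was given its appropriate cAMP or cGMP substrate at below 1/3 of its Km. IC50s are the mean of n = 3 or more. The selectivity ratio is the IC50 for the other PDE divided by the IC50 for PDE1B1 or PDE1A.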

Homo sapiens [10] = organism: Homo sapiens; assay: Inhibition of human delta 2 opioid receptor at 10 uM relative to control
[11] = target: cGMP-dependent 3',5'-cyclic phosphodiesterase (Homo sapiens, UniProt O00408); assay: Inhibition of full length recombinant human PDE2A1 using 3',5'-[3H]cGMP as substrate after 30 mins by scintillation proximity assay; how it was run: as §1
[12] = target: High affinity cGMP-specific 3',5'-cyclic phosphodiesterase 9A (Homo sapiens, UniProt O76083); assay: Inhibition of full length recombinant human PDE9A1 using 3',5'-[3H]cGMP as substrate after 30 mins by scintillation proximity assay; how it was run: as §1
[13] = target: cGMP-specific 3',5'-cyclic phosphodiesterase (Homo sapiens, UniProt O76074); assay: Inhibition of full length recombinant human PDE5A1 using 3',5'-[3H]cGMP as substrate after 30 mins by scintillation proximity assay; how it was run: as §1
[14] = target: Cannabinoid receptor 1 (Homo sapiens) (UniProt P21554); assay: Inhibition of human cannabinoid CB1 receptor at 10 uM relative to control
Caspase-3 (Homo sapiens) = Caspase-3 (Homo sapiens) (UniProt P42574); assay: Inhibition of recombinant human Caspase-3 using benzyloxycarbonyl- Asp-Glu-Val-Asp-AFC as substrate at 10 uM after 60 mins by fluorimetric method relative to control
Homo sapiens [15] = organism: Homo sapiens; assay: Selectivity ratio of IC50 for full length recombinant human PDE11A4 to IC50 for full length recombinant human PDE1B1; how it was run: as §2
Homo sapiens [16] = organism: Homo sapiens; assay: Selectivity ratio of IC50 for full length recombinant human PDE10A1 to IC50 for full length recombinant human PDE1A; how it was run: as §2
[17] = Fraction unbound in Wistar Hannover rat plasma at 1 mg/kg, sc measured at 4 hrs post dose by LC-MS/MS analysis; type: ADME, organism-based; details: in vivo
[18] = target: Tyrosine-protein kinase ABL1 (Homo sapiens) (UniProt P00519); assay: Inhibition of human ABL at 10 uM relative to control
[19] = target: Endothelin-1 receptor (Homo sapiens) (UniProt P25101); assay: Inhibition of endothelin A receptor (unknown origin) at 10 uM relative to control
CYP2C9 = CYP2C9 (Homo sapiens, UniProt P11712); assay: Inhibition of human CYP2C9 at 10 uM relative to control; type: ADME
Rattus norvegicus [20] = organism: Rattus norvegicus; assay: Inhibition of rat brain AMPA receptor assessed as [3H]AMPA uptake at 10 uM after 60 mins by scintillation counting analysis relative to control
Homo sapiens [21] = organism: Homo sapiens; assay: Selectivity ratio of IC50 for full length recombinant human PDE5A1 to IC50 for full length recombinant human PDE1A; how it was run: as §2
[22] = target: Dual specificity calcium/calmodulin-dependent 3',5'-cyclic nucleotide phosphodiesterase 1B (Homo sapiens, UniProt Q01064); assay: Inhibition of full length recombinant human PDE1B1 using 3',5'-[3H]cAMP as substrate after 30 mins by scintillation proximity assay; how it was run: as §1
[23] = target: Adenosine receptor A3 (Homo sapiens) (UniProt P0DMS8); assay: Inhibition of human adenosine A3 receptor at 10 uM relative to control
[24] = target: D(2) dopamine receptor (Homo sapiens) (UniProt P14416); assay: Inhibition of dopamine D2 receptor (unknown origin) at 10 uM relative to control
[25] = Fraction unbound in Wistar Hannover rat brain at 1 mg/kg, sc measured at 1 hr post dose by LC-MS/MS analysis; type: ADME, organism-based; details: in vivo
[26] = target: Rod cGMP-specific 3',5'-cyclic phosphodiesterase subunit alpha (Bos taurus, UniProt P11541); assay: Inhibition of bovine retina PDE6A using 3',5'-[3H]cGMP as substrate after 30 mins by scintillation proximity assay; how it was run: as §1
[27] = target: 5-hydroxytryptamine receptor 3A (Homo sapiens) (UniProt P46098); assay: Inhibition of human 5-HT3 receptor at 10 uM relative to control
Homo sapiens [28] = organism: Homo sapiens; assay: Selectivity ratio of IC50 for full length recombinant human PDE3A1 to IC50 for full length recombinant human PDE1A; how it was run: as §2
[29] = target: Androgen receptor (Homo sapiens) (UniProt P10275); assay: Inhibition of human Androgen receptor at 10 uM relative to control
Homo sapiens [30] = organism: Homo sapiens; assay: Selectivity ratio of IC50 for full length recombinant human PDE9A1 to IC50 for full length recombinant human PDE1A; how it was run: as §2
[31] = Ratio of fraction unbound in Wistar Hannover rat brain to plasma at 1 mg/kg, sc measured at 1 hr post dose by LC-MS/MS analysis; type: ADME, organism-based; details: in vivo
[32] = target: Cysteinyl leukotriene receptor 1 (Homo sapiens) (UniProt Q9Y271); assay: Inhibition of human leukotriene D4 receptor at 10 uM relative to control
Homo sapiens [33] = organism: Homo sapiens; assay: Selectivity ratio of IC50 for full length recombinant human PDE7B to IC50 for full length recombinant human PDE1A; how it was run: as §2
[34] = Fraction unbound in Wistar Hannover rat brain at 1 mg/kg, sc measured at 2 hrs post dose by LC-MS/MS analysis; type: ADME, organism-based; details: in vivo

cGMP-dependent 3',5'-cyclic phosphodiesterase, sequence (O00408 whole entry): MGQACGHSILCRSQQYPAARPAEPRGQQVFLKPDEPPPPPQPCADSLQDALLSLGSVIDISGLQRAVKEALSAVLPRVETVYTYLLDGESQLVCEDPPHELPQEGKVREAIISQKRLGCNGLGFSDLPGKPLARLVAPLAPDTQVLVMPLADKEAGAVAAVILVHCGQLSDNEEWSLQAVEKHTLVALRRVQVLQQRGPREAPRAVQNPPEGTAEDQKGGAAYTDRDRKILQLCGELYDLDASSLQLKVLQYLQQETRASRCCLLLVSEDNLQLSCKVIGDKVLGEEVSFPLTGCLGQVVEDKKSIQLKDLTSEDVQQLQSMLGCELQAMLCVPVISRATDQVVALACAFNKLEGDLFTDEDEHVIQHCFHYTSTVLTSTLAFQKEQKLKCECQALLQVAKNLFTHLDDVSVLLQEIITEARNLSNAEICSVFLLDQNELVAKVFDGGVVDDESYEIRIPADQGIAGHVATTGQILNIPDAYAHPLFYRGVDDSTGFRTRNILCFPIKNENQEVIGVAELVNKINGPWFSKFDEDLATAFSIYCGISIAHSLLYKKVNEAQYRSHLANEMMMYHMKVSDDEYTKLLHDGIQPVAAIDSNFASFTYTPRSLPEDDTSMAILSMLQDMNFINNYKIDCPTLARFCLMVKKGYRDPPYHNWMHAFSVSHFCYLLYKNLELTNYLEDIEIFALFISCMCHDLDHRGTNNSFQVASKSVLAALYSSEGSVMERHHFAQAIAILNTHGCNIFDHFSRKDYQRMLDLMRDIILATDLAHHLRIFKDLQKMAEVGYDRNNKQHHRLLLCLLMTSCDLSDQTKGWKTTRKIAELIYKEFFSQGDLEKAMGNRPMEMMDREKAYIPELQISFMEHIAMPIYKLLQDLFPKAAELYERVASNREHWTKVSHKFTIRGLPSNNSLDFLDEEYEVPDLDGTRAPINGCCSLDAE
Somatostatin receptor type 4 (Homo sapiens), sequence (P31391 whole entry): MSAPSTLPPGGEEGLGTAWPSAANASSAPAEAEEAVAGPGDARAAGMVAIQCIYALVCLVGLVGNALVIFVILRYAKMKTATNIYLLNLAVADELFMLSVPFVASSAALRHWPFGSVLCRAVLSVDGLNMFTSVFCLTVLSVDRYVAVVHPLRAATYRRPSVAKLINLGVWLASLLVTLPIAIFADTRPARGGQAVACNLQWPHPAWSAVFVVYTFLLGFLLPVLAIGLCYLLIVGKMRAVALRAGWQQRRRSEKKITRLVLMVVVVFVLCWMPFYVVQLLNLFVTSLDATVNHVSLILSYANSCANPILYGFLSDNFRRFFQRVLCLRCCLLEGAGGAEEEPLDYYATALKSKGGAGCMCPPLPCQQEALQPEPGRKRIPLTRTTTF
Cannabinoid receptor 1 (Homo sapiens), sequence (P21554 whole entry): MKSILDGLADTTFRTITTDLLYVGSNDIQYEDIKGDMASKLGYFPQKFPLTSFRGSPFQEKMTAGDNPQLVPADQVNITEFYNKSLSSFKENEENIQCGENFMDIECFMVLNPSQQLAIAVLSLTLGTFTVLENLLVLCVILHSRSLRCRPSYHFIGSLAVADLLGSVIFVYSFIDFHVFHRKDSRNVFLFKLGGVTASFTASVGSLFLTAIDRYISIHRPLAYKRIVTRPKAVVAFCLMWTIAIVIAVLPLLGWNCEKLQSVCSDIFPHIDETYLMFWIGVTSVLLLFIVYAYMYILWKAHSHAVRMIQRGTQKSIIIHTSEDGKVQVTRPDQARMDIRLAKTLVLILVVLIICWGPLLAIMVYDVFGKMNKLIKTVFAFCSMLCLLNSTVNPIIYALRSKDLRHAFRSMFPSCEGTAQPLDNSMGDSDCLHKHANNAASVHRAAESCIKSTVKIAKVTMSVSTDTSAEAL
Caspase-3 (Homo sapiens), sequence (P42574 29-175 limits assumed): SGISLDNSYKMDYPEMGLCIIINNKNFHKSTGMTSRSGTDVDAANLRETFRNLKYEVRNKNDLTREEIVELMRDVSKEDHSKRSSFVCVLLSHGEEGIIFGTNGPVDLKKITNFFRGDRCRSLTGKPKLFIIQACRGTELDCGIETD
Caspase-3 (Homo sapiens), sequence (P42574 176-277 limits assumed): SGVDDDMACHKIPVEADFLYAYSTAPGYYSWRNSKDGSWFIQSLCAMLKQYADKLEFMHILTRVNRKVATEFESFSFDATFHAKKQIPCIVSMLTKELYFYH
High affinity cGMP-specific 3',5'-cyclic phosphodiesterase 9A, sequence (O76083 whole entry): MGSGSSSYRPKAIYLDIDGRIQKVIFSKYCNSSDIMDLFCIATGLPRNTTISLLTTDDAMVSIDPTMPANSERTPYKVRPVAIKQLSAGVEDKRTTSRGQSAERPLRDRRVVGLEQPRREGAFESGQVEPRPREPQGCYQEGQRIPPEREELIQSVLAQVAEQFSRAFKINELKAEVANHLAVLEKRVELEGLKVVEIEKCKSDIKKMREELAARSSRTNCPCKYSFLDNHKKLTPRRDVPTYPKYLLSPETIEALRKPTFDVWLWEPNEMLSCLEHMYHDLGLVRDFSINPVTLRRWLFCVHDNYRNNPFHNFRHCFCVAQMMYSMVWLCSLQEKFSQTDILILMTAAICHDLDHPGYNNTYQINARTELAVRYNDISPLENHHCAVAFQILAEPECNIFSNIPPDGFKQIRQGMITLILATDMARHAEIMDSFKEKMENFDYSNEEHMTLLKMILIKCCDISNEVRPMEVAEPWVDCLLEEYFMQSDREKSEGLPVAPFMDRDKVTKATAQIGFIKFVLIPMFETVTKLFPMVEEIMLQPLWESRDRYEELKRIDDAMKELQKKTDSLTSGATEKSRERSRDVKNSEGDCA
Dual specificity calcium/calmodulin-dependent 3',5'-cyclic nucleotide phosphodiesterase 1A, sequence (P54750 whole entry): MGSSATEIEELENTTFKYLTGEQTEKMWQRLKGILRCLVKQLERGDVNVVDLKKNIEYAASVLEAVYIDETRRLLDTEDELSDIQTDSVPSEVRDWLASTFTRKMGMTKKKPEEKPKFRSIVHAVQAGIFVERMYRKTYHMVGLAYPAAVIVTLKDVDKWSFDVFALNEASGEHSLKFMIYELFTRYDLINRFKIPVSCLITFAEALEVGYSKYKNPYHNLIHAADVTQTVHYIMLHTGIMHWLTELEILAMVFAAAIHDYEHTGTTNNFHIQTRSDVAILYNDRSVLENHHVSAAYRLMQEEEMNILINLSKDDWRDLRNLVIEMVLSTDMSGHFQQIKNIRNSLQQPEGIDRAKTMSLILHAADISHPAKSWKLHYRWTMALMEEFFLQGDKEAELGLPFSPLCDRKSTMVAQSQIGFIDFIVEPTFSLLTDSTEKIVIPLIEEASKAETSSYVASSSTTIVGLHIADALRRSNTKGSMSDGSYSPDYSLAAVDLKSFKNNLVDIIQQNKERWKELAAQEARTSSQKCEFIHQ
D(2) dopamine receptor (Homo sapiens), sequence (P14416 whole entry): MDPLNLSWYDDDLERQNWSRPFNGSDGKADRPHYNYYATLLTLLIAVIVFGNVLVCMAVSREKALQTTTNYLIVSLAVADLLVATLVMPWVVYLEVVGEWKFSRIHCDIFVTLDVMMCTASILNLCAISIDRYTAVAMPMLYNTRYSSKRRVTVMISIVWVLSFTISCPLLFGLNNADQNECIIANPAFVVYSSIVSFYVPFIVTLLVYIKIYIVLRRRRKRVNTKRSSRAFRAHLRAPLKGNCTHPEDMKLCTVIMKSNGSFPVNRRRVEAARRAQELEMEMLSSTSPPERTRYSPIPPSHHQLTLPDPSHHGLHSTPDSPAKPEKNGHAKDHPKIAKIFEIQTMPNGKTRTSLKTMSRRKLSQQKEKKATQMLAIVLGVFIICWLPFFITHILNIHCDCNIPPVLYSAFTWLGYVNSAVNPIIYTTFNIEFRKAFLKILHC
Cysteinyl leukotriene receptor 1 (Homo sapiens), sequence (Q9Y271 whole entry): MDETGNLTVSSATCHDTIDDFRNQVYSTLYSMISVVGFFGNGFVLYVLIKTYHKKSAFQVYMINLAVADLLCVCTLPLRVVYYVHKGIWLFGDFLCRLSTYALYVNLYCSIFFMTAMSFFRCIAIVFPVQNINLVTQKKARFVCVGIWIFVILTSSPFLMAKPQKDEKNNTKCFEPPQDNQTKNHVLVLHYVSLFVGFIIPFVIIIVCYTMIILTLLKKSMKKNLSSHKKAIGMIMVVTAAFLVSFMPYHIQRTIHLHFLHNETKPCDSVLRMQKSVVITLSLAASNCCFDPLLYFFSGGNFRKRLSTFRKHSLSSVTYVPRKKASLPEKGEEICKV
5-hydroxytryptamine receptor 3A (Homo sapiens), sequence (P46098 whole entry): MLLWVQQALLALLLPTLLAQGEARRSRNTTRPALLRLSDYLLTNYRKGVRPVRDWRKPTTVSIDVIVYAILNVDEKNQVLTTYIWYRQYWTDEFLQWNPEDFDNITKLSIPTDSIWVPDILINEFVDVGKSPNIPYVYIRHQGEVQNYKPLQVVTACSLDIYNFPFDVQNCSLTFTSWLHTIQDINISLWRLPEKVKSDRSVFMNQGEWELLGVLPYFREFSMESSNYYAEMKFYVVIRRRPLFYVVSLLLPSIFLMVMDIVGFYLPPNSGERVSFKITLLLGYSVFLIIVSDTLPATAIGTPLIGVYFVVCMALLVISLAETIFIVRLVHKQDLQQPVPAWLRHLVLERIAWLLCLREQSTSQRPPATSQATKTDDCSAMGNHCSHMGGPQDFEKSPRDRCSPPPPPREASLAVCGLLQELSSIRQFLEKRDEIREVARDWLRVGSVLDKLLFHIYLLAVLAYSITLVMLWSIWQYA
5-hydroxytryptamine receptor 4 (Homo sapiens), sequence (Q13639 whole entry): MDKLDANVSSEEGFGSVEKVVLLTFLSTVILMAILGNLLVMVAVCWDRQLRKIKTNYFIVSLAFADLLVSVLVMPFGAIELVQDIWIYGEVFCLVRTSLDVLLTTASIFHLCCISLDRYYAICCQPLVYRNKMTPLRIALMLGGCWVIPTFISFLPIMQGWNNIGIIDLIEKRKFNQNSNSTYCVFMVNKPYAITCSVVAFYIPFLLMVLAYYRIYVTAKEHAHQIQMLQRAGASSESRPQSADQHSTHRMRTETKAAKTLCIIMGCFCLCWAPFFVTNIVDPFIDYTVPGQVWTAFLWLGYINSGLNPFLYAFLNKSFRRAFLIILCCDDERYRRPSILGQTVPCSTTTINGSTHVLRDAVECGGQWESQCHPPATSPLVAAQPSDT

## COc1ccc2c(N[C@@H](C)Cc3cc(C)[nH]n3)ncnc2c1OC
Rattus norvegicus [1]
  inhibition: < 50%
[2]
  inhibition: < 50%
[3]
  IC50: 41.3 µM
[4]
  inhibition: < 50%
[5]
  Ratio: 0.05
[6]
  IC50: 0.042 µM
[7]
  inhibition: < 50%
[8]
  inhibition: < 50%
Homo sapiens [9]
  Ratio IC50: 1700
Homo sapiens [10]
  inhibition: < 50%
[11]
  IC50: 47.6 µM
[12]
  IC50: > 0.2 µM
[13]
  IC50: 54.3 µM
[14]
  inhibition: < 50%
Caspase-3 (Homo sapiens)
  inhibition: < 50%
Homo sapiens [15]
  Ratio IC50: 3740
Homo sapiens [16]
  Ratio IC50: 10
[17]
  Cp(f): 7 nM
[18]
  inhibition: < 50%
[19]
  inhibition: < 50%
CYP2C9
  inhibition at 10 µM: < 50%
Rattus norvegicus [20]
  inhibition: < 50%
Homo sapiens [21]
  Ratio IC50: 1290
[22]
  IC50: 0.0091 µM
[23]
  inhibition: < 50%
[24]
  inhibition: < 50%
[25]
  Drug uptake(free): 4 nM
[26]
  IC50: > 0.142 µM
[27]
  inhibition: < 50%
Homo sapiens [28]
  Ratio IC50: 3170
[29]
  inhibition: < 50%
Homo sapiens [30]
  Ratio IC50: > 4760
[31]
  Ratio: 0.03
[32]
  inhibition: < 50%
Homo sapiens [33]
  Ratio IC50: 983
[34]
  Drug uptake(free): 2 nM
